We go through 2 molecules from paper PMC7152711 (EBioMedicine, 2020).

Series [1] deals with E. granulosus ss cysts. In words: In vivo efficacy, oral administration, secondarily infected mice. More on the design: species or system Echinococcus granulosus sensu stricto. The method, boiled down:
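Microcyst-infected female BALB/c mice (3 months post-infection), 10 per group, were gavaged once daily for 30 days with 0.2 ml. Test compound 57 mg/kg was given in deionised water, albendazole 50 mg/kg in 0.5% carboxymethyl cellulose, and controls received deionised water. Necropsy 2 weeks post-treatment. Cysts were weighed and scored alive or dead by morphological type. One-way ANOVA or Kruskal-Wallis test.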

The next series relates to cystic echinococcosis. The settings on record: clinical study ref 5; cited from earlier work.
The test system of series [2] is E. granulosus ss protoscoleces (PSCs). As to the kind of experiment: E. granulosus ss PSC killing assay. The following applies: Echinococcus granulosus, 24 h, read-out: LC50 (protoscolicidal activity). The series is classed as cell-based, Echinococcus granulosus sensu stricto. The method, boiled down:
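Protoscoleces were aspirated from cysts in naturally infected sheep livers and cultured by a prior method. Wells held 200 PSCs; test compound from a 10× aqueous stock, final 34–114 μM; medium-only control. Incubation was 24 h at 37 °C, 5% CO2. Viability: 0.1% methylene blue for 5 min, with blue PSCs scored dead under an inverted microscope. Triplicate; LC50 by nonlinear regression.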

Series [3] has as its system E. granulosus ss cysts. In words: Transmission electron microscopy of cysts from treated mice. The series is classed as in vivo, Echinococcus granulosus sensu stricto. In short, it runs like this: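 Cysts came from infected BALB/c mice given test compound at 57 mg/kg, either i.p. once daily for 3 days or by gavage daily for 30 days, and from albendazole-treated (50 mg/kg p.o.) and untreated mice. Cyst ultrastructure was examined by transmission electron microscopy, covering the laminated layer, tegument, germinal layer and microtriches.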

Series [4] is described as follows: Tolerability, body weight and blood parameters, oral study. The class given is in vivo, mice. The method, boiled down: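 In the oral study, infected BALB/c mice (n = 10 per group) were gavaged daily for 30 days with test compound in water, albendazole in 0.5% carboxymethyl cellulose, or water alone. Mice were monitored for morbidity signs and behaviour. Two weeks after treatment, plasma was collected, and body, liver, kidney and thymus weights were recorded.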

For series [5] the following is noted: rat, 28 days oral treatment ref 16; cited from earlier work.
The conditions of series [6]: dogs, oral 24 mg/kg/day for 30 days ref 20; cited from earlier work.
For the next series, the target named is CYP3A4 (Homo sapiens, UniProt P08684). In words: CYP450 inhibition assay, human liver microsomes. The class given is in vitro ADME. Background: Liver microsomes are vesicles of endoplasmic reticulum, rich in cytochrome P450 enzymes.
Chain of CYP3A4 (P08684 whole entry): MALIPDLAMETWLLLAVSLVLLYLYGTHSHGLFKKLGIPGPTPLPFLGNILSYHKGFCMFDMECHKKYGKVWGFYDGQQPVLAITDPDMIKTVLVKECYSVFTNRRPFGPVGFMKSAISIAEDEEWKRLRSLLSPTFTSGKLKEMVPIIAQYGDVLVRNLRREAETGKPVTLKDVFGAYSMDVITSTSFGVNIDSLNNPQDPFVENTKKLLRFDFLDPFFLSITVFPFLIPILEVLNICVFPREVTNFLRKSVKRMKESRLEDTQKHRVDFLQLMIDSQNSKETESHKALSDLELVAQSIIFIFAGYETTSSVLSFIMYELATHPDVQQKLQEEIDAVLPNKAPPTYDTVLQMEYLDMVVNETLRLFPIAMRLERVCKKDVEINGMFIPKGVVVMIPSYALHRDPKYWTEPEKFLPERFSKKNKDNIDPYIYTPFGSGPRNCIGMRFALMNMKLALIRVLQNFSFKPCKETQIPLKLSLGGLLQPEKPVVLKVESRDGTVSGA
Another series concerns caspase-3. In words: Caspase-3 activity assay in PSCs. The class given is cell-based, E. granulosus. The settings on record: 100 µM 24 h, vs vehicle controls.
The conditions of series [7]: dog, 28 days oral treatment ref 16; cited from earlier work.
For series [8], the target named is T1, E. granulosus ss topoisomerase I (Egtopo I) (Echinococcus granulosus, UniProt W6UT38).
T1 sequence (W6UT38 1-621): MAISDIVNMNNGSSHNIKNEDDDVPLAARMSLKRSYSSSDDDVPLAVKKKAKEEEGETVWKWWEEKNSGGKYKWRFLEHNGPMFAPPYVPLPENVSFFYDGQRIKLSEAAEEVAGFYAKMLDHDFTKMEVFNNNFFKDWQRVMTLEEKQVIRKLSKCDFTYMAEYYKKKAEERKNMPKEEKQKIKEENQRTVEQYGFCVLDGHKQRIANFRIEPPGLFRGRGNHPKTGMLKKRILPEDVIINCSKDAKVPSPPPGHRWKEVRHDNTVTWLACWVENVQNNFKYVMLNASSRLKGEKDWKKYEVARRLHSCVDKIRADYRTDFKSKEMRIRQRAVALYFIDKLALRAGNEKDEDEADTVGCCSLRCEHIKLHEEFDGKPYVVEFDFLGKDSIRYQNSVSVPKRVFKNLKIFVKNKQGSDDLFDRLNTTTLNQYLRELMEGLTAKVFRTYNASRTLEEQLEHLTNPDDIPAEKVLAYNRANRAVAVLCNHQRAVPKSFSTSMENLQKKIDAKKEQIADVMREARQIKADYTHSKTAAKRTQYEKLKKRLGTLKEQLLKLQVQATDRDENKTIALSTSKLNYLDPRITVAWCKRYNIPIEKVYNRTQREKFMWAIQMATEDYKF
In words: Egtopo I-mediated DNA relaxation assay. The series is classed as biochemical, Echinococcus granulosus sensu stricto. The settings on record: read-out: IC50 Egtopo I activity; relaxation of supercoiled pBR322, 30 min 37 °C. The method, boiled down:
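Kit-based relaxation assay with pBR322 (200 ng), Egtopo I (300 ng) and 0.1% BSA. Test compound at final 50, 100, 150, 200, 300, 400, 500 and 600 μM in assay buffer, 30 min at 37 °C. Stopped with 10% SDS plus loading buffer, run on 1% agarose and stained with ethidium bromide (5 μg/ml). IC50 from a nonlinear regression fit, n = 3.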

Another series has as its target CYP2C9 (Homo sapiens, UniProt P11712). In words: CYP450 inhibition assay, human liver microsomes. The series is classed as in vitro ADME.
In series [9] the test system is E. granulosus ss PSCs. As to the kind of experiment: DNA fragmentation assay in PSCs. The class given is cell-based. The following applies: 50 μM, 24 h.
For series [10], the system named is E. granulosus ss cysts. In words: Microinjection treatment of cysts. The class given is in vivo, Echinococcus granulosus sensu stricto.
The next series relates to bone marrow. The settings on record: mice, bone marrow ref 38, 39; cited from earlier work.
The nature of series [11]: 28 days oral treatment NOAEL in the rat. The settings on record: in vivo, 23 mg/kg/day.
In a further series the target is CYP2C19 (Homo sapiens, UniProt P33261). As to the kind of experiment: CYP450 inhibition assay, human liver microsomes. The series is classed as in vitro ADME.
Chain of CYP2C19 (P33261 whole entry): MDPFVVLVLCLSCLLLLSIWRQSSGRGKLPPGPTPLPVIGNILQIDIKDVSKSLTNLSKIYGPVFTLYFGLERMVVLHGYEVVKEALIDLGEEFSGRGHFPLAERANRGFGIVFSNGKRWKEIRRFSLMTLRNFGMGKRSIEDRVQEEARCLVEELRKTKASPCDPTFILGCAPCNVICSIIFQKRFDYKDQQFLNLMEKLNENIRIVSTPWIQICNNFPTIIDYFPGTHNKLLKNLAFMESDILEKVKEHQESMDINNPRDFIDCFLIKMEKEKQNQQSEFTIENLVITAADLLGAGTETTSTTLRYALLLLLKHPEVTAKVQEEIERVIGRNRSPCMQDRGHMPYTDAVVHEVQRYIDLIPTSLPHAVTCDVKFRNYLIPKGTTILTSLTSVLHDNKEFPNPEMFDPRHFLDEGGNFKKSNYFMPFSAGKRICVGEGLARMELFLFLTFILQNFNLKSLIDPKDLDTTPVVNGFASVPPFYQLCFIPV
Series [12] concerns Salmonella typhimurium strains. The following applies: cited from earlier work.
Series [13] concerns E. granulosus ss cysts. In words: In vivo efficacy, intraperitoneal administration, secondarily infected mice. Set-up: species or system Echinococcus granulosus sensu stricto. In short, it runs like this:
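Female BALB/c mice, 6–8 weeks, were infected intraperitoneally with microcysts and randomised at 3 months. Test compound in saline at 14, 28 or 57 mg/kg (n = 10 each), 1.0 ml i.p. once daily for 3 days; saline controls n = 12. Necropsy 2 weeks post-treatment. Cysts were weighed, and viability was scored by morphology: type 1 alive, types 2–3 dead. Kruskal-Wallis test.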

For series [14], the system named is E. granulosus ss PSCs. As to the kind of experiment: TUNEL assay in PSCs. The series is classed as cell-based. The settings on record: 100 µM, 24 h.
Series [15] in a line: 28 days oral treatment NOAEL in the dog. The following applies: in vivo, 5 mg/kg/day.
The target of another series is T2, CYP1A2 (Homo sapiens, UniProt P05177).
T2 sequence (P05177 1-516): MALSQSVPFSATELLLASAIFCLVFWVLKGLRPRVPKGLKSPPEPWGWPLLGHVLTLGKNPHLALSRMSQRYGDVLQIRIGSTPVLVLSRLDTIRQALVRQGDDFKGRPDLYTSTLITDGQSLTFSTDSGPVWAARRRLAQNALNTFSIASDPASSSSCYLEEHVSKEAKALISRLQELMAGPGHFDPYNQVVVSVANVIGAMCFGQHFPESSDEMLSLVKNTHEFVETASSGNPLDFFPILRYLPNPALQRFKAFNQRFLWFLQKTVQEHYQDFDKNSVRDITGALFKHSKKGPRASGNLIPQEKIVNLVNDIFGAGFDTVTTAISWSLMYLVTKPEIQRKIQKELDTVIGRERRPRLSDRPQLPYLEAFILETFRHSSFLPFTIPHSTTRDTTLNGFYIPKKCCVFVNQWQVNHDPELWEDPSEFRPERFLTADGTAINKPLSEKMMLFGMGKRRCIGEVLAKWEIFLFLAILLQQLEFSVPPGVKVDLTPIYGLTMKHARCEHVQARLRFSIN
As to the kind of experiment: CYP450 inhibition assay, human liver microsomes. The series is classed as in vitro ADME.

Series [16] in a line: Tolerability, organ weights and blood parameters, intraperitoneal study. The series is classed as in vivo, mice. In short, it runs like this:
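Microcyst-infected female BALB/c mice were dosed i.p. once daily for 3 days with test compound in saline (14, 28, 57 mg/kg; n = 10) or saline (n = 12). During treatment they were watched for emaciation, hunched back, ruffled coat, appetite and behaviour changes. Two weeks post-treatment, plasma was taken for haematology and biochemistry, and liver, kidneys, thymus and body were weighed.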

A further series deals with CYP2D6 (Homo sapiens, UniProt P10635). As to the kind of experiment: CYP450 inhibition assay, human liver microsomes. The series is classed as in vitro ADME.
Chain of CYP2D6 (P10635 whole entry): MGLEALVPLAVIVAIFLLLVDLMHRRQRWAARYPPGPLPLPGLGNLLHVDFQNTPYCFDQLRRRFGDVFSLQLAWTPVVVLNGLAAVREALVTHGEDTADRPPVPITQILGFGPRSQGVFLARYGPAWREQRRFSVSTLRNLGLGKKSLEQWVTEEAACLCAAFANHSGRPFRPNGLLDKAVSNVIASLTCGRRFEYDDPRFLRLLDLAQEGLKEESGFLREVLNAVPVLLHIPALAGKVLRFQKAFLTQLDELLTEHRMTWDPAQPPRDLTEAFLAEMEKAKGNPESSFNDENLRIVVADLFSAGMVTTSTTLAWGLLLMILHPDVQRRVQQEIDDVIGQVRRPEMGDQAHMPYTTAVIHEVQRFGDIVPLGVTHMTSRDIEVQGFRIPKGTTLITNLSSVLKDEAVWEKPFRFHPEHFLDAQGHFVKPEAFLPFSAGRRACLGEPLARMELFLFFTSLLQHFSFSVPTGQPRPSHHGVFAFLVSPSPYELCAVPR
Series [17] in a line: In vivo pharmacokinetics and tissue distribution. The following applies: for Kp: male, ICR, mouse, intraperitoneal, 57 mg/kg. More on the design: species or system mice. The method, boiled down: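 Male ICR mice (20–22 g, 3 per time point) received a single 57 mg/kg i.p. dose. Plasma was precipitated with acetonitrile containing internal standards and centrifuged at 2600 g for 10 min at 4 °C. Liver and lung were homogenised in 4 volumes of 100 mM phosphate buffer, pH 7.4, and processed alike. Samples taken 0.25–48 h were measured by LC-MS/MS and analysed non-compartmentally.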

Where [18] appears, read: 0 to 48 h, single 57 mg/kg i.p.

Where two headings read alike, the source gives them in different places.

Chain of CYP2C9 (P11712 whole entry, the tested form may be a part): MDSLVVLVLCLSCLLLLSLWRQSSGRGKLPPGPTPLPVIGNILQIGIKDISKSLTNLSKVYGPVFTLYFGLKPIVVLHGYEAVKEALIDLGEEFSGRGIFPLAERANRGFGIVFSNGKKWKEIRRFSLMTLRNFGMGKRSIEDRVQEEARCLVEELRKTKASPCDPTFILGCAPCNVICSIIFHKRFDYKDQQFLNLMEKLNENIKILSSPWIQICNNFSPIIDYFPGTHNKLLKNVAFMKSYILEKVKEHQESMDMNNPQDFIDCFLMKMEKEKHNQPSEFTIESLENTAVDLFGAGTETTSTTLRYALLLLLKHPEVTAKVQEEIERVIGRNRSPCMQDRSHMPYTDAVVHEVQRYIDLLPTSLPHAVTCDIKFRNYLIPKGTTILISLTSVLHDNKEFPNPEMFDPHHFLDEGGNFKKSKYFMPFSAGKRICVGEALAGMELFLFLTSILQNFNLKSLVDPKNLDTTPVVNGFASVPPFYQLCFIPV

A word on the LC50: it is the concentration lethal to half of the exposed cells or organisms. In the series on E. granulosus ss cysts [1] (ABZ 50 mg/kg p.o. q.d. 30 days), `CCCSc1ccc2nc(NC(=O)OC)[nH]c2c1` [ABZ, albendazole] returned a cyst mortality rate of 22.2% and a cyst weight reduction of 48.1%. Moreover, in the series with cystic echinococcosis, the “CE cases that did not respond favorably to treatment” value is given as “approximately 40%”. For the same molecule, the median lethal concentration (LC50) in series [2] came out at 79.2 ± 3.9 µM. Besides, in the series with E. granulosus ss cysts [3] (ABZ 50 mg/kg, p.o.), the “cyst ultrastructure (TEM)” value is given as “did not exhibit obvious ultrastructural changes”. The body weight result in series [4] (ABZ 50 mg/kg p.o. 30 days) is given as “minor loss of body weight”.

As usually defined, the IC50 is the point on the concentration scale where inhibition reaches its midpoint. As a reminder, the NOAEL is the highest dose or exposure tested at which no adverse effect was seen. The term Kp denotes the ratio of the level in a tissue or fluid to that in plasma or blood. For `COc1ccc2nc3cc(Cl)ccc3c(Nc3cc(CN4CCCC4)c(O)c(CN4CCCC4)c3)c2n1` [PND, pyronaridine], the figures for the “no observed adverse effect level (NOAEL)” value in [5] and in series [7] were 23 mg/kg/day and 5 mg/kg/day, respectively. In [6], the tolerability entry is given as “well tolerated”. Moreover, the half-inhibitory concentration (IC50) on CYP3A4 was greater than 10 µM; in series [8], 209.7 ± 1.1 µM; on CYP2C9, greater than 10 µM; on CYP2C19, greater than 10 µM; against CYP1A2, greater than 10 µM; against CYP2D6, 1.53 µM. In addition, the “cysts killed (mortality rate)” value with E. granulosus ss cysts [1] (PND 57 mg/kg p.o. q.d. 30 days) worked out at 90.7%. Further, the “parasite wet weight reduction” value with E. granulosus ss cysts [1] (PND 57 mg/kg p.o. q.d. 30 days, vs vehicle control) turned out to be 42.4%; in the series with E. granulosus ss cysts [10] (200 μM microinjected, 30 days post-treatment, vs saline group) it was 52.3%. For the same molecule, in the series on caspase-3, the “increase in caspase-3 activity” value came to 20 fold. In addition, the LC50 in series [2] was 49 ± 0.2 µM. In addition, in the series on E. granulosus ss cysts [3] (PND 57 mg/kg, both i.p. and p.o.), the “cyst ultrastructure (TEM)” value is given as “devastating damage of the cyst tissues”. In addition, the “DNA ladder on agarose gel” value in the series with E. granulosus ss PSCs [9] was “a clear pattern of DNA fragmentation (DNA ladder) was observed”. In the series with E. granulosus ss cysts [10] (200 μM microinjected, 35 cysts/mouse transferred, 30 days), this molecule registered a cyst counts of 6.4 ± 1.2. In addition, the “cysts killed after microinjection” value in the series with E. granulosus ss cysts [10] (microinjection with PND) is listed as “more than 90%”. Moreover, in the series on bone marrow, the micronucleus frequency result is recorded as “no increase in micronucleus frequency in the bone marrow”. The NOAEL at 28 days in series [11] turned out to be 3.7 mg/kg/day; in [15], 2.7 mg/kg/day. For the same molecule, the Ames mutagenicity entry in [12] (strain TA1537 ref 40) is “evidence of bacterial mutagenicity”; in [12] (strains TA100, TA98, TA1535 and TA1538 ref 40), “did not induce mutations”. The molecule also returned a cyst mortality in the series with E. granulosus ss cysts [13] (57 mg/kg i.p. q.d. 3 days) of 100%. The “wet cyst weight reduction” value in the series with E. granulosus ss cysts [13] (57 mg/kg i.p. q.d. 3 days, vs unmedicated mice) was 38.7%. Further, the growth of cysts entry in the series on E. granulosus ss cysts [13] (14, 28 and 57 mg/kg i.p. q.d. 3 days) is listed as “successfully suppressed the growth of cysts”. Besides, the “TUNEL staining (DNA fragmentation)” value in the series on E. granulosus ss PSCs [14] is “abundant TdT dUTP nick-end labeling (TUNEL)-positive cells were observed”. For the same molecule, in series [16] (14, 28, 57 mg/kg i.p. q.d. 3 days), the “behaviour and adverse effects” value is reported as “without obvious adverse effects”. For the same molecule, in series [16] (high-dosage group (57 mg/kg i.p.), vs control), the liver weight entry is on record as “a minor increase in liver weight”. Further, the body weight result in series [4] (PND 57 mg/kg p.o. 30 days) is “minor loss of body weight”. Also, the “average concentration in the liver” value in [17] (setting [18]) came out at 435.7 µmol/kg. The “average concentration in the lungs” value in [17] (setting [18]) worked out at 122.5 µmol/kg. In addition, the average plasma concentration in series [17] (setting [18]) was 1.5 µM. Further, the results for the concentration ratio (Kp) in series [17] (liver/plasma) and in [17] (lungs/plasma) were 290 and 81.7, respectively.
